The source made the active and inactive calls.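 The calls were made as follows, unless noted: active = a full or partial loss of lipid-probe fluorescence in the fish gall bladder, intestine or both, judged by eye; inactive = no fluorescence loss, or compound toxic to the fish.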

The values that follow come from PubChem BioAssay.

A short description of assay [1]: inhibitors of TNFa-induced NFkB p65 translocation, primary screen, imaging, HUVEC, MLSMR starter and 10KST1 sets (AID 438;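 active = inhibition above 20% together with a positive visual image hit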;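 also: compound added about 3h40 before a 20 min TNFalpha stimulation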;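 as to inhibition: signal is the nuclear over cytoplasmic p65 intensity ratio per well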). The following applies: HUVEC TNFa-induced p65 nuclear translocation; cell count: measured here: nuclei count (cytotoxicity indicator), at 2.08 µM; inhibition: at 2 µM, stronger effect = higher value, 0% TNFa-plus-vehicle, 100% no-TNFa wells.
Assay [2] can be described thus: endothelial E-selectin expression blockers – imaging, HUVEC, immunofluorescence, MLSMR starter and 10KST1 sets, primary screen (AID 487;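 active = visually confirmed hit in the image check and inhibition above 20%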;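 as to inhibition: signal is fraction of cell area covered by stained E-selectin grains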;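 as to nuclei count: 100% = median nuclei count of all wells on the same plate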). As to conditions: HUVEC TNFalpha-induced E-selectin immunofluorescence imaging, at 2 µM; inhibition: stronger effect = higher value; nuclei count: measured here: cell number, toxicity.
Assay [3] in a line: Primary imaging screen for DUSP6 inhibitors that restore phospho-Erk in transfected HeLa cells, chemical complementation (AID 609;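 active = compounds giving at least 50% inhibition in the cell-based MKP-3 phosphatase rescue imaging test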;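 as to inhibition: phospho-Erk level distribution per well compared with pooled transfected vehicle control wells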). As to conditions: HeLa MKP-3 transfected, phospho-Erk imaging KS statistic, at 10 µM, cells stimulated with TPA for 15 min.
Assay [4] deals with Dual specificity protein phosphatase 6 (Homo sapiens) (UniProt Q16828). Described as above. As to conditions: HeLa MKP-3 transfected, phospho-Erk imaging KS statistic; at 10 µM; stronger effect = higher value; cells stimulated with TPA for 15 min.
Sequence of Dual specificity protein phosphatase 6 (Homo sapiens) (Q16828 whole entry, looked up): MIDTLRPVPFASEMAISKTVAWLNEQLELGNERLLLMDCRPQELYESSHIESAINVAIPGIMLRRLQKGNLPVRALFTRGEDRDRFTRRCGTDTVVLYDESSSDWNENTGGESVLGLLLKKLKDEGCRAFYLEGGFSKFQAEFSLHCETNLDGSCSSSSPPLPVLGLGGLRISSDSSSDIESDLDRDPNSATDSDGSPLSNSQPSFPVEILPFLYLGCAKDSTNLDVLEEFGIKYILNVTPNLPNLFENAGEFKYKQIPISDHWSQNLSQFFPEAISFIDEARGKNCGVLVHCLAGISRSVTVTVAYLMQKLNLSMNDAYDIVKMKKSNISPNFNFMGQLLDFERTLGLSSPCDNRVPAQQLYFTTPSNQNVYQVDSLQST
In assay [5] the target is Voltage-gated potassium channel subunit beta-2 (Rattus norvegicus) (UniProt P62483). In words: inhibitors of rat Kvbeta2 reductase activity – biochemical, NADPH fluorescence, primary screen (AID 622;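 active = fluorescence slope higher than the sample average by over 3 SD, cut at about -0.22 in these data, passing the limit was not always enough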;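 also: slope of raw intensity against log time taken from 70 to 1610 s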). The following applies: recombinant KvBeta, 4-cyanobenzaldehyde reduction, at 10 µM, stronger effect = higher value.
Sequence of Voltage-gated potassium channel subunit beta-2 (Rattus norvegicus) (P62483 whole entry, looked up): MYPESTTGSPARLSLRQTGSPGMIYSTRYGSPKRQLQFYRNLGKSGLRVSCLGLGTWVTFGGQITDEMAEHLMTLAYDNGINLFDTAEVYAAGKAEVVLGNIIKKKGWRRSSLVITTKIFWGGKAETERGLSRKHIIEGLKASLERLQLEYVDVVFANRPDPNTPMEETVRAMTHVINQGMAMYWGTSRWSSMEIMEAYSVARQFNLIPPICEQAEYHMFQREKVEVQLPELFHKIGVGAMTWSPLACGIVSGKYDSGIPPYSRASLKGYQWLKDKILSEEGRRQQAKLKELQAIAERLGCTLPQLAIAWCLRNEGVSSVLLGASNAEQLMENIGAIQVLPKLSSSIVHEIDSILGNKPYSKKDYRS
Assay [6] has the same target. Kind of assay: enhancers of rat Kvbeta2 NADPH turnover – biochemical, NADPH fluorescence, primary screen (AID 623;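 active = NADPH fluorescence slope more negative than the mean of all samples by about 3 SD, 99.7% confidence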;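 also: fluorescence intensity change per second fitted from 20 to 320 s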). The following applies: Recombinant KvBeta, NADPH fluorescence decrease slope, 10 min; at 10 µM; stronger effect = lower value.
For assay [7], the target named is Muscarinic acetylcholine receptor M4 (Homo sapiens) (UniProt P08173). Kind of assay: M4-linked GIRK flux change, two-sided – cell-based, HEK293 M4/GIRK, thallium flux, BTC-AM, M4 allosteric agonist project, primary screen (AID 625;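 active = fluorescence slope after compound addition differing from the mean of all tested samples at 99.7% confidence, mostly higher but some lower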;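 also: thallium influx through GIRK channels coupled to M4 in HEK293 cells with BTC-AM dye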). As to conditions: at 10 µM, actives lie on both sides. The gist of the method:
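Material – HEK293 cells with M4 receptor and GIRK channels · Buffer or medium – pH 7.3 thallium assay buffer · Doses – one dose, 10 µM final · Timing – cells overnight at 37 °C, BTC-AM loading 1 h, reads 2 min total · Measured by – kinetic fluorescence with BTC-AM dye · Controls – carbachol and DMSO controls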

Assay [8] is described as follows: inhibitors of larval lipid processing in zebrafish, primary screen, whole organism, PED6 fluorescence, gall bladder and intestine (AID 686).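 Also: larvae 5 to 7 days old with five fish per well; signal comes from phospholipase A2 cleavage of quenched PED6 carried via bile; overnight exposure to compound and PED6 before scoring.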 As to conditions: Zebrafish larvae PED6 lipid processing, fluorescence scoring; screened at 20 µM (by protocol). The gist of the method:
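system = live zebrafish larvae aged 5-7 days, whole organism | probe or stimulus = ingested quenched lipid PED6 at 100 nM | doses = 20 µM single dose | timing = overnight exposure | detection = fluorescence microscopy with visual scoring of gall bladder and intestine | read-out = visual per-well fluorescence inhibition score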

The nature of assay [9]: loss of swimming-algae plug formation – whole organism, Chlamydomonas reinhardtii, WT vs cilia-less mutant, absorbance, 96-well, primary screen (AID 463189;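 active = inhibition at or above 50% relative to wild type and mutant plate controls; inactive = inhibition below 50%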;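 also: 0% = wild type cc124 cells in DMSO and 100% = ciliumless bld1 mutant cells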). As to conditions: Chlamydomonas reinhardtii gravitaxis, OD600 absorbance, 2 days; at 10 µM; stronger effect = higher value.
[10] abbreviates: measured here: cell density z-score.
The mark [11] stands for this setting: measured here: nuclear c-Myc green intensity z-score.
Where [12] appears, read: measured here: nuclear pErk red intensity z-score, stronger effect = higher value.

Sequence of Muscarinic acetylcholine receptor M4 (Homo sapiens) (P08173 whole entry, looked up): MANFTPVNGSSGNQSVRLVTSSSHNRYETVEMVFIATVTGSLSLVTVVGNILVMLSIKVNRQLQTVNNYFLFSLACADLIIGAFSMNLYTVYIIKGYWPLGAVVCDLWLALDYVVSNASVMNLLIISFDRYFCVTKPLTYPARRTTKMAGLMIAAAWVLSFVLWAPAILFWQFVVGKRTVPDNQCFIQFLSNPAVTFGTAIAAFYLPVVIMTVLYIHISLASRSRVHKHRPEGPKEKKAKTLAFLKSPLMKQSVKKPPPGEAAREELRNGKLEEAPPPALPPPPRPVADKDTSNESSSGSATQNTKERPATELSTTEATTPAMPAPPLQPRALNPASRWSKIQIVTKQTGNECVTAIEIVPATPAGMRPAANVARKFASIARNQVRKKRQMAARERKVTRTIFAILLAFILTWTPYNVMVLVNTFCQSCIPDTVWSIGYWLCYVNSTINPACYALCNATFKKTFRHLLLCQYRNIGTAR

Usually inhibition stands for the change of the read-out against control, counted positive when it falls. Turning to `N#CCSc1nc2c(c(=O)n1Cc1ccco1)C1(CCCC1)Cc1ccccc1-2`, in assay [1], the cell count worked out at 500. Besides, the inhibition is -2.6% (inactive) in assay [1], -97.3% (inactive) in [2], 13.9% (inactive) in assay [4] and -7.4% (inactive) in assay [9]. In assay [2], this molecule showed a nuclei count of 150%. For the same molecule, the z-score in [3] (setting [10]) is 0.3; in assay [3] (setting [11]), 0.666; in [3] (setting [12]), -0.907. In addition, the fluorescence slope in assay [5] was -0.397 (inactive); in assay [7] it was 0.00897 (inactive). Besides, in assay [6], the NADPH fluorescence slope was -2.2e-05 (inactive). The outcome in assay [8] was “active; weak signal in gallbladder and intestine”.

Regarding `Cc1cccc(-c2nnc3n2N=C(c2ccc(Br)cc2)CS3)c1`, the cell count in [1] stood at 769. The inhibition in assay [1] was -2.9% (inactive); in assay [2] it was -27.2% (inactive); in [4], -2.91% (inactive); in assay [9], -0.766% (inactive). The molecule further registered a nuclei count in assay [2] of 176%. Further, the results for the z-score in assay [3] (setting [10]), in assay [3] (setting [11]) and in [3] (setting [12]) were -0.385, 0.639 and 0.0185, respectively. Moreover, the fluorescence slope in assay [5] was -0.433 (inactive); in assay [7], 0.006 (inactive). The NADPH fluorescence slope in assay [6] is -5.4e-05 (inactive). In addition, the molecule was called inactive in [8].

As for `Cn1c(N)c(C#N)c2c(c1=S)CSC(C)(C)C2`, the cell count in assay [1] was determined as 571. The inhibition is -20% (inactive) in [1], -64.2% (inactive) in [2], 25.8% (inactive) in assay [4] and 9.9% (inactive) in [9]. Besides, the nuclei count in [2] worked out at 144%. Moreover, the z-score in [3] (setting [10]) is 0.44; in assay [3] (setting [11]) it was -1.23; in assay [3] (setting [12]), -1.03. Besides, the results for the fluorescence slope in assay [5] and in [7] were -0.446 (inactive) and 0.00454 (inactive), respectively. In addition, the NADPH fluorescence slope in assay [6] is -6.4e-06 (inactive). Besides, the molecule was classed as inactive in assay [8].

With `O=C(NCCCn1ccnc1)c1cccnc1`, in assay [1], the cell count came to 412. Besides, the inhibition in [1] is -1% (inactive); in [2], -143% (inactive); in assay [4], 5.65% (inactive); in [9], 0.663% (inactive). In assay [2], the nuclei count worked out at 187%. The z-score is -0.692 in [3] (setting [10]), 0.968 in assay [3] (setting [11]) and -0.483 in assay [3] (setting [12]). Besides, the fluorescence slope in assay [5] was -0.459 (inactive); in assay [7], 0.00592 (inactive). The NADPH fluorescence slope in [6] is -0.000144 (inactive). Besides, the molecule was classed as inactive in assay [8].

In the case of `Cc1ccc2cc(CNC(C)C)c(=O)[nH]c2c1`, the cell count in [1] worked out at 529. Also, the inhibition in [1] is -8.4% (inactive); in assay [2], 12.9% (inactive); in [4], 37.7% (inactive); in [9] it was -6.41% (inactive). Moreover, the nuclei count in [2] turned out to be 99.8%. Further, the z-score in assay [3] (setting [10]) was 2.86; in [3] (setting [11]) it was -1.18; in [3] (setting [12]), -1.89. Moreover, the fluorescence slope in assay [5] is -0.49 (inactive); in assay [7] it was 0.00672 (inactive). For the same molecule, the NADPH fluorescence slope in [6] is -2.7e-05 (inactive). Moreover, in [8], the molecule was classed as inactive.

In the case of `CC(=O)c1cccc(N=C2NC(=O)C(CO)(CO)S2)c1`, the cell count in assay [1] worked out at 634. Moreover, the inhibition in [1] is 1.6% (inactive); in [2], -12.3% (inactive); in [4], -2.09% (inactive); in assay [9] it was -10% (inactive). Also, the nuclei count in [2] turned out to be 118%. Also, the values for the z-score in assay [3] (setting [10]), in assay [3] (setting [11]) and in assay [3] (setting [12]) were -2.29, 1.22 and 0.157, respectively. For the same molecule, the fluorescence slope was -0.441 (inactive) in [5] and 0.00557 (inactive) in assay [7]. For the same molecule, in assay [6], the NADPH fluorescence slope was -4.4e-05 (inactive). Moreover, the result in assay [8] was inactive.

Turning to `CN1C(=O)C2(c3ccccc31)C1CCCC=C1C(C#N)=C(N)C2(C#N)C#N` (stereo unspecified), the cell count in assay [1] stood at 391. The inhibition in [1] is -7% (inactive); in assay [2], -160% (inactive); in [4], 29.4% (inactive); in assay [9], 4.14% (inactive). This molecule had a nuclei count in assay [2] of 143%. In addition, the z-score was -0.865 in assay [3] (setting [10]), 0.905 in assay [3] (setting [11]) and -0.897 in assay [3] (setting [12]). In addition, the results for the fluorescence slope in assay [5] and in assay [7] were -0.472 (inactive) and 0.00434 (inactive), respectively. The NADPH fluorescence slope in assay [6] was -1.9e-05 (inactive). In [8], the call was inactive.
